Laboratory results from ChEMBL document CHEMBL1152709, “Tricyclic HIV integrase inhibitors: VI. SAR studies of 'benzyl flipped' C3-substituted pyrroloquinolines” (Bioorg Med Chem Lett, 2009).
pEC50, pIC50: −log10 of the molar value.

How the values were obtained:
[1] = molecular target: Human immunodeficiency virus type 1 integrase (Human immunodeficiency virus 1, UniProt Q7ZJM1); assay: Inhibition of HIV1 HXB2 integrase strand transfer activity by microtiter assay
Summary of the method: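 Strand transfer measured in a microtiter format using DIG-tagged target DNA, detected with anti-DIG antibody–horseradish peroxidase conjugate. IC50 reported in nM as the mean of at least two experiments.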

[2] = test system: Human immunodeficiency virus 1; assay: Antiviral activity against HIV1 3B infected in human MT2 cells after 5 days by cell-titer assay in presence of 10% FBS; assay type: functional, organism-based; details: Human immunodeficiency virus 1, 3B, MT2, 120 h
Summary of the method: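 MT-2 cells infected with HIV-1 IIIB (m.o.i. 0.01, 3 h), then about 1.5 × 10⁴ cells per well added to 9 concentrations of 5-fold serially diluted drug in triplicate, in culture medium with 10% FBS. Incubated 5 days at 37 °C. Viability read by CellTiter-Glo chemiluminescence after 10 min lysis at room temperature. Values are means of at least two experiments.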

[3] = test system: Human immunodeficiency virus 1; assay: Antiviral activity against HIV1 3B infected in human MT2 cells after 5 days by cell-titer method in presence of human serum albumin and alpha1-acid glycoprotein; assay type: functional, organism-based; details: Human immunodeficiency virus 1, 3B, MT2, 120 h
Summary of the method: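 Same MT-2/HIV-1 IIIB assay (m.o.i. 0.01, 5 days at 37 °C, CellTiter-Glo read-out), run in 10% FBS with or without HSA (35 mg/ml) or α1-AGP (1.5 mg/ml). The combined-protein (serum-adjusted) EC₅₀ was calculated from the EC₅₀ values with each protein alone, using an equation derived from competitive binding assumptions.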

[4] = Oral bioavailability in rat at pH 2.2; assay type: ADME, organism-based; details: in vivo
Summary of the method: (§1)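 Oral dosing of parent compound as a solution in EtOH, PG, PEG400 and citric acid at pH 2.2, alongside an i.v. group (pH 3.3). F (%) was calculated from p.o. versus i.v. AUC. Values are the mean of three animals per study.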

[5] = Half life in iv dosed rat at pH 3.3; assay type: ADME, organism-based; details: in vivo
Summary of the method: (§2)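 Parent compound given i.v. as a solution in EtOH, PG, PEG400 and citric acid at pH 3.3. Total body clearance and T½ were derived from the i.v. group. Values are the mean of three animals per study.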

[6] = Clearance in iv dosed rat at pH 3.3; assay type: ADME, organism-based; details: in vivo; summary of the method: as §2
[7] = Oral bioavailability in dog at pH 2.2; assay type: ADME, organism-based, Canis lupus familiaris; details: in vivo; summary of the method: as §1
[8] = Half life in iv dosed dog at pH 3.3; assay type: ADME, organism-based, Canis lupus familiaris; details: in vivo; summary of the method: as §2
[9] = Clearance in iv dosed dog at pH 3.3; assay type: ADME, organism-based, Canis lupus familiaris; details: in vivo; summary of the method: as §2

Chain of Human immunodeficiency virus type 1 integrase (Q7ZJM1 whole entry): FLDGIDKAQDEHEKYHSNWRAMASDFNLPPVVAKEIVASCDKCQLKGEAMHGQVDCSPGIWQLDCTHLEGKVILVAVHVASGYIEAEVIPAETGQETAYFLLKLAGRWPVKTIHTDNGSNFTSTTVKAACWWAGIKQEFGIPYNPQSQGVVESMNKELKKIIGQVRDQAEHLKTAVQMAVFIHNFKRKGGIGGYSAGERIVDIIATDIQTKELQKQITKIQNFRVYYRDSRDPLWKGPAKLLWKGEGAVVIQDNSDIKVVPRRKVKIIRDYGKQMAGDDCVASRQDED

| Structure (SMILES) | pIC50 [1] | pEC50 [2] | pEC50 [3] | bioavailability [4] [%] | half-life [5] [h] | clearance [6] [mL/min/kg] | bioavailability [7] [%] | half-life [8] [h] | clearance [9] [mL/min/kg] |
| --- | --- | --- | --- | --- | --- | --- | --- | --- | --- |
| COc1c2c(c(O)c3ncc(Cc4ccc(F)cc4)cc13)C(=O)N(Cc1ccc(F)cc1)C2 | 6.22 | 6.98 | – | – | – | – | – | – | – |
| COc1c2c(c(O)c3ncc(Cc4ccc(F)cc4)cc13)C(=O)NC2 | 7.85 | 7.80 | 7.57 | – | – | – | – | – | – |
| CN1Cc2c(c(O)c3ncc(Cc4ccc(F)c(Cl)c4)cc3c2N(C)S(C)(=O)=O)C1=O | 6.58 | 8.96 | 7.46 | 11 | 1.7 | 3.67 | 60 | 8.8 | 2 |
| CN1Cc2c(c(O)c3ncc(Cc4ccc(F)cc4)cc3c2N(C)S(C)(=O)=O)C1=O | 7.10 | 8.70 | 8.15 | 12 | 0.4 | 8.17 | 47 | 4.4 | 2.17 |
| COc1c2c(c(O)c3ncc(Cc4ccc(F)cc4)cc13)C(=O)N(C)C2 | 7.00 | 7.70 | – | – | – | – | – | – | – |
